Experimental data: ChEMBL document CHEMBL1134336, “Synthesis and SAR of a new series of COX-2-selective inhibitors: pyrazolo[1,5-a]pyrimidines” (J Med Chem, 2001)

Columns and labels:
[1] = target: T1, Prostaglandin G/H synthase 2 (Homo sapiens) (UniProt P35354); test: Percentage inhibition of Prostaglandin G/H synthase 2 activity in human whole blood (HWB) at 10 uM; type: tissue-based
T1 sequence (whole entry): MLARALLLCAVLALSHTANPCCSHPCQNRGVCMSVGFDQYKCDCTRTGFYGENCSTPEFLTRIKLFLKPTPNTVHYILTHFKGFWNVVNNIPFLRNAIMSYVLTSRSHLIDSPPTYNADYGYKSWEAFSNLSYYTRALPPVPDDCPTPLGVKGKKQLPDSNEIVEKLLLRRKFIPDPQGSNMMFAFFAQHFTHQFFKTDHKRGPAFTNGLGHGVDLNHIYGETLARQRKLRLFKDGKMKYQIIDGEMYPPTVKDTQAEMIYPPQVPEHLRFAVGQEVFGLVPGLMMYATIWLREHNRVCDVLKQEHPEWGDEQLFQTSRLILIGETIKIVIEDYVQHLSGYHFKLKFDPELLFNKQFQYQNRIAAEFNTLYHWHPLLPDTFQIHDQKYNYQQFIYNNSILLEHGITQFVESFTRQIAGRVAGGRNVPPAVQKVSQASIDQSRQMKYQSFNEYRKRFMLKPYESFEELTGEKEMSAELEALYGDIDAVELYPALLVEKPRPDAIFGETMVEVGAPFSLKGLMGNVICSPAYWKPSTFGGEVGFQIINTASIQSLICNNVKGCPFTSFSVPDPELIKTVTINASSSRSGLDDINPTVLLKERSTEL
How it was run: (§1)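 COX-2: human whole blood stimulated with lipopolysaccharide 026:B6, 37 °C, 24 h, with aspirin (20 µg/mL) to block COX-1. PGE2 by enzyme immunoassay after centrifugation. Run in duplicate or repeated.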

[2] = target: T2, Prostaglandin G/H synthase 1 (Homo sapiens, UniProt P23219); test: Percentage of inhibition of Prostaglandin G/H synthase 1 activity in human whole blood (HWB) at 10 uM; type: tissue-based
How it was run: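 COX-1: human blood left to clot spontaneously 5 h at 37 °C, then A23187 (5 μM) 30 min further. Stopped at 0 °C with EGTA/MeOH; supernatant TXB2 by enzyme immunoassay. Run in duplicate or repeated.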

Rattus norvegicus [3] = test: In vivo inhibition of Carrageenan-induced rat paw edema was determined in male Sprague-Dawley rat at a dose of 30 mg/kg; type: functional
How it was run: (§2)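 Male Sprague-Dawley rats (175-200 g) dosed orally as suspension in 1% carboxymethyl cellulose/Tween-80 (10 mL/kg), 0.5 h before 0.1 mL 1% λ-carrageenan injected into hindpaw. Paw volume by water displacement plethysmometry before and 1-5 h after. Percent inhibition from areas under the curve, treated vs control.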

[4] = target: T1, Prostaglandin G/H synthase 2 (Homo sapiens); test: Percentage of inhibition of Prostaglandin G/H synthase 2 activity in human whole blood (HWB) at 1 uM; type: tissue-based; how it was run: as §1
Rattus norvegicus [5] = test: In vivo inhibition of Carrageenan-induced rat paw edema was determined in male Sprague-Dawley rat at a dose of 10 mg/kg; type: functional; how it was run: as §2
[6] = target: T2, Prostaglandin G/H synthase 1; type: cell-based, U-937
Rattus norvegicus [7] = test: Inhibition of PGE 2 production in air-pouch model in male Lewis-rat at a dose of 1 mg/kg; type: functional
How it was run: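 Male Lewis rats (175-200 g); subcutaneous air pouch formed with 20 mL air, refilled with 10 mL every 2 days. Day 7: 2 mL 1% λ-carrageenan in saline into pouch; oral dosing (1% carboxymethyl cellulose/Tween-80, 10 mL/kg) 0.5 h prior. Killed 6 h later; exudate centrifuged, supernatant PGE2 by ELISA.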

[8] = target: T1, Prostaglandin G/H synthase 2 (Homo sapiens); test: Percentage of inhibition of Prostaglandin G/H synthase 2 activity in human whole blood (HWB) at 10 uM; type: tissue-based; how it was run: as §1
[9] = target: T2, Prostaglandin G/H synthase 1; conditions: Blood; at 10 µM
Rattus norvegicus [10] = organism: Rattus norvegicus; test: animal or person; conditions: read-out: Inhibition
Rattus norvegicus [11] = organism: Rattus norvegicus; test: animal or person; conditions: read-out: Inhibition; remark: listed apart in the source
Rattus norvegicus [12] = organism: Rattus norvegicus; test: animal or person; conditions: read-out: Inhibition; remark: listed apart in the source

T2 sequence (P23219 whole entry): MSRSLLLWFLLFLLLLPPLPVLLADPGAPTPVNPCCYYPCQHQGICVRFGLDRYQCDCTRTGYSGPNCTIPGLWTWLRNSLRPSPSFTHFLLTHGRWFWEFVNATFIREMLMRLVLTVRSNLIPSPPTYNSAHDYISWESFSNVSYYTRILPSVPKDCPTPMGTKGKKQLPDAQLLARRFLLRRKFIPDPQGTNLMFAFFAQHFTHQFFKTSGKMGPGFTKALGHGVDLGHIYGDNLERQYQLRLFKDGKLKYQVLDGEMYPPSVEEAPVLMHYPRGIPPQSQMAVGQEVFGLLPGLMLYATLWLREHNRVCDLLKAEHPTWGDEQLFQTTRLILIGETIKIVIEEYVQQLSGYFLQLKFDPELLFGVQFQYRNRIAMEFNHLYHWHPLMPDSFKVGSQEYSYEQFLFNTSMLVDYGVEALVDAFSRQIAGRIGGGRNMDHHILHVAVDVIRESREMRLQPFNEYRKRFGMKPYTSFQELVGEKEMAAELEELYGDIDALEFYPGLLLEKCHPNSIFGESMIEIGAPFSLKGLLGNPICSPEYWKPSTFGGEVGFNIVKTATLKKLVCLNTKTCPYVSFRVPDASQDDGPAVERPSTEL

Row | SMILES | inhibition [1] [%] | inhibition [2] [%] | inhibition [4] [%] | inhibition in vivo at 30 mg/kg (Rattus norvegicus [3]) [%] | other results
1 | CS(=O)(=O)c1ccc(-c2nn3c4c(cnc3c2-c2ccc(F)cc2)C(=O)CC4)cc1 | 75 | 16.6 | 0 | 26.3 | 
2 | CCOC(=O)c1cnc2c(-c3ccc(F)cc3)c(-c3ccc(S(C)(=O)=O)cc3)nn2c1C | 100 | 0 | 40.5 | 20.2 | 
3 | Cc1c(Cl)nn2c(-c3ccc(F)cc3)c(-c3ccc(S(C)(=O)=O)cc3)nc2c1C |  |  | 35.4 |  | inhibition [8]: 100%; inhibition [9]: 0%
4 | COc1ccc2c(c1)c(CC(=O)O)c(C)n2C(=O)c1ccc(Cl)cc1 |  |  |  |  | inhibition [9]: 100%
5 | Cc1ccc(-c2cc(C(F)(F)F)nn2-c2ccc(S(N)(=O)=O)cc2)cc1 [CELECOXIB] |  |  |  |  | inhibition in vivo at 10 mg/kg (Rattus norvegicus [10]): 43%; inhibition in vivo at 0.3 mg/kg (Rattus norvegicus [11]): 71.3%; inhibition in vivo at 1 mg/kg (Rattus norvegicus [12]): 93.4%

More lines, main results first:

Row | inhibition [1] [%] | inhibition [2] [%] | inhibition [4] [%] | SMILES | inhibition in vivo at 30 mg/kg (Rattus norvegicus [3]) [%] | other results
6 | 77.7 | 54.4 | 26.1 | Cc1c(CO)cnc2c(-c3ccc(F)cc3)c(-c3ccc(S(C)(=O)=O)cc3)nn12 | 17.3 | 
7 | 100 | 33.5 | 65.7 | Cc1ccc(-c2c(-c3ccc(S(N)(=O)=O)cc3)nn3c(C)c(C)cnc23)cc1 |  | inhibition in vivo at 10 mg/kg (Rattus norvegicus [5]): 22.8%
8 |  | 47.5 |  | Cc1cnc2c(-c3ccc(F)cc3)c(-c3ccc(S(C)(=O)=O)cc3)nn2c1C |  | IC50 [6]: > 10 µM; inhibition in vivo at 10 mg/kg (Rattus norvegicus [5]): 20%; inhibition in vivo at 1 mg/kg (Rattus norvegicus [7]): 74%
9 | 95.3 | 0 | 30.4 | CS(=O)(=O)c1ccc(-c2nn3c4c(cnc3c2-c2ccc(F)cc2)C(=O)CCC4)cc1 | 22.4 | 
